Measured values from different studies.
Protocols differ between the studies behind these lines. pIC50: −log10 of the molar value.
CDK7 with cyclin H: Cyclin-dependent kinase 7, with cyclin H (CDK7, Homo sapiens, UniProt P50613)
KCNH2: Voltage-gated inwardly rectifying potassium channel KCNH2 (KCNH2, Homo sapiens, UniProt Q12809)
PDE4D: 3',5'-cyclic-AMP phosphodiesterase 4D (PDE4D, Homo sapiens, UniProt Q08499)
Antigen peptide transporter 1/Antigen peptide transporter 2: Antigen peptide transporter 1/Antigen peptide transporter 2 (Homo sapiens, UniProt Q03518+Q03519)
TEAD4: Transcriptional enhancer factor TEF-3 (TEAD4, Homo sapiens, UniProt Q15561)

| Structure (SMILES) | target | assay | system | setting | pIC50 |
| --- | --- | --- | --- | --- | --- |
| O=c1c2ccccc2[nH]c(=S)n1-c1ccccc1 | Prothrombin (F2, Homo sapiens, UniProt P00734) | enzyme activity, inhibitor | – | – | 4.03 |
| O=c1cc(-c2ccccc2)oc2c1ccc1occc12 | CDK7 with cyclin H | enzyme activity, inhibitor, ADP detection | – | – | 5.32 |
| C[C@H]1COCCN1c1nc(NCc2cccnc2C(F)(F)F)c2cccnc2n1 | KCNH2 | ion current, inhibitor | – | – | < 4.48 |
| CCCCOc1ccc(C(=O)CCN2CCCCC2)cc1 | PDE4D | enzyme activity, inhibitor, radiometric | – | – | 4.95 |
| CC(C)[C@H](NC(=O)[C@H](C)N)C(=O)N[C@@H](C)C(=O)N[C@@H](C)C(=O)N[C@@H](C)C(=O)N[C@@H](C)C(=O)N[C@@H](C)C(=O)N[C@@H](C)C(=O)N[C@@H](C)C(=O)N[C@@H](CCCCN)C(=O)O | Antigen peptide transporter 1/Antigen peptide transporter 2 | ligand displacement | – | – | 5.03 |
| CCCCCCCCCCCCCC(=O)O[C@@H]1[C@@H](C)[C@@]2(O)[C@@H](C=C(CO)C[C@]3(O)C(=O)C(C)=C[C@@H]23)[C@@H]2C(C)(C)[C@]12OC(C)=O | Proteinase-activated receptor 2 (F2RL1, Homo sapiens, UniProt P55085) | calcium signal, antagonist | – | – | 8.23 |
| CSCC[C@H](NC(=O)[C@H](CCCNC(=N)N)NC(=O)[C@H](CCSC)NC(=O)[C@@H]1CCCN1C(=O)[C@H](CC(C)C)NC(=O)[C@H](CO)NC(=O)[C@H](C)NC(=O)[C@@H]1CCCN1C(=O)[C@@H](NC(=O)[C@H](CC(N)=O)NC(=O)[C@H](CO)NC(=O)[C@H](CO)NC(=O)[C@H](CCCCN)NC(=O)[C@@H]1CCCN1C(=O)[C@H](CC(N)=O)NC(=O)[C@H](CCSC)NC(=O)[C@@H](NC(=O)[C@H](CO)NC(=O)[C@H](CC(N)=O)NC(=O)[C@H](Cc1ccccc1)NC(=O)[C@H](CC(C)C)NC(=O)[C@H](CC(C)C)NC(=O)[C@H](CCC(=O)O)NC(=O)[C@H](CC(C)C)NC(=O)[C@H](CC(=O)O)NC(=O)[C@@H](NC(=O)[C@H](CCC(N)=O)NC(=O)[C@H](CO)NC(C)=O)[C@@H](C)O)C(C)C)C(C)C)C(=O)N[C@@H](CCCNC(=N)N)C(=O)N[C@@H](CC(N)=O)C(=O)N[C@@H](CC(C)C)C(=O)N1CCC[C@H]1C(=O)N[C@@H](CC(=O)O)C(=O)N[C@@H](CO)C(=O)N[C@@H](Cc1ccccc1)C(=O)N[C@@H](Cc1ccccc1)C(=O)N[C@@H](CCCCN)C(=O)N1CCC[C@H]1C(=O)N1CCC[C@H]1C(N)=O | TEAD4 | protein-protein interaction, inhibitor, TR-FRET | – | – | 7.19 |
| CN1[C@@H](CCc2ccccc2)CCC[C@H]1CCc1ccccc1 | KCNH2 | ligand displacement | HEK293 | 1 h, pH 7.4, cell membranes | 6.62 |
| COc1cc(C(=O)NS(=O)(=O)c2ccccc2C)ccc1Cc1cn(C)c2ccc(NC(=O)OC3CCCC3)cc12 | PDE4D | enzyme activity, inhibitor, radiometric | – | – | 5.27 |
| CC[C@H](C)[C@H](NC(=O)[C@H](CCCNC(=N)N)NC(=O)CN)C(=O)N[C@@H](CC(=O)O)C(=O)N[C@@H](CCCCN)C(=O)N1CCC[C@H]1C(=O)N[C@H](C(=O)N[C@@H](CC(C)C)C(=O)N[C@@H](C)C(=O)O)[C@@H](C)CC | Antigen peptide transporter 1/Antigen peptide transporter 2 | ligand displacement | – | – | 5.27 |
| CC(C)c1cccc(=O)c(O)c1 | eno (Escherichia coli, UniProt P0A6P9) | enzyme activity, inhibitor, absorbance | – | – | 4.96 to 5.10 |
| CC[C@H](C)[C@H](NC(=O)[C@@H](NC(=O)[C@H](CC(N)=O)NC(=O)[C@H](CCCCN)NC(=O)[C@@H]1CCCN1C(=O)[C@H](CC(N)=O)NC(=O)[C@H](CCSC)NC(=O)[C@@H](NC(=O)[C@H](C)NC(=O)[C@H](CC(N)=O)NC(=O)[C@H](Cc1ccccc1)NC(=O)[C@H](CC(C)C)NC(=O)[C@H](C)NC(=O)[C@H](CCC(=O)O)NC(=O)[C@H](CC(C)C)NC(=O)[C@H](CC(=O)O)NC(=O)[C@@H](NC(=O)[C@H](CCC(=O)O)NC(=O)[C@H](CO)NC(C)=O)[C@@H](C)O)C(C)C)[C@@H](C)O)C(=O)N[C@H](C(=O)N1CCC[C@H]1C(=O)N1CCC[C@H]1C(=O)N[C@@H](CO)C(=O)N[C@H](C(=O)N1CCC[C@H]1C(=O)N[C@@H](CCSC)C(=O)N[C@@H](CCCNC(=N)N)C(=O)N[C@@H](CC(C)C)C(=O)N[C@@H](CCCNC(=N)N)C(=O)N[C@@H](CCCCN)C(=O)N[C@@H](CC(C)C)C(=O)N1CCC[C@H]1C(=O)N[C@@H](CC(=O)O)C(=O)N[C@@H](CO)C(=O)N[C@@H](Cc1ccccc1)C(=O)N[C@@H](Cc1ccccc1)C(=O)N[C@H](C(=O)N1CCC[C@H]1C(=O)N1CCC[C@H]1C(N)=O)[C@@H](C)O)C(C)C)C(C)C | TEAD4 | protein-protein interaction, inhibitor, TR-FRET | – | – | 7.19 |
| CC(C)C[C@H](NC(=O)[C@H](CCC(=O)O)NC(=O)[C@@H](NC(=O)[C@H](CO)NC(=O)[C@H](CCCCN)NC(=O)[C@H](CCC(N)=O)NC(=O)[C@H](Cc1ccc(O)cc1)NC(=O)[C@H](C)NC(=O)[C@@H](N)CCCNC(=N)N)[C@@H](C)O)C(=O)O | Antigen peptide transporter 1/Antigen peptide transporter 2 | ligand displacement | – | – | 6.40 |
| CC(NC(C)(C)C)C(=O)c1cccc(Cl)c1 (centres unmarked) | Sodium-dependent dopamine transporter (Slc6a3, Rattus norvegicus, UniProt P23977) | transporter uptake, inhibitor, radiometric | – | – | 6.52 |
| CC(C)C[C@H](NC(=O)[C@H](CCC(=O)O)NC(=O)[C@@H](NC(=O)[C@H](CO)NC(=O)[C@H](CCCCN)NC(=O)[C@H](CCC(N)=O)NC(=O)[C@H](Cc1ccc(O)cc1)NC(=O)[C@@H](N)CCCNC(=N)N)[C@@H](C)O)C(=O)O | Antigen peptide transporter 1/Antigen peptide transporter 2 | ligand displacement | – | – | 4.00 |
| COc1c(-c2ccc3c(c2)OCO3)oc2c(ccc3occc32)c1=O | CDK7 with cyclin H | enzyme activity, inhibitor, ADP detection | – | – | < 4.30 |
| CC[C@H](C)[C@H](NC(=O)[C@H](CCCNC(=N)N)NC(=O)CN)C(=O)N[C@@H](CC(=O)O)C(=O)N[C@@H](CCCCN)C(=O)N1CCC[C@H]1C(=O)N[C@H](C(=O)N[C@@H](CC(C)C)C(=O)N[C@@H](CCCCN)C(=O)O)[C@@H](C)CC | Antigen peptide transporter 1/Antigen peptide transporter 2 | ligand displacement | – | – | 5.57 |
| CCc1c(C)nc(-c2ccc(Cl)s2)nc1Nc1ccc(CC(=O)O)cc1 | 3',5'-cyclic-AMP phosphodiesterase 4D (PDE4D, Homo sapiens, UniProt Q08499, S190D/S715A/S717A) | enzyme activity, inhibitor, fluorescence | – | – | 5.80 |
| CC(C)C[C@H](NC(=O)[C@H](C)NC(=O)[C@H](C)NC(=O)[C@H](C)NC(=O)[C@H](C)NC(=O)[C@H](C)NC(=O)[C@H](C)NC(=O)[C@H](CCCNC(=N)N)NC(=O)[C@H](C)N)C(=O)O | Antigen peptide transporter 1/Antigen peptide transporter 2 | ligand displacement | – | – | 6.05 |
| CN1[C@@H](CC(=O)c2ccccc2)CCC[C@H]1C[C@H](O)c1ccccc1 | KCNH2 | ligand displacement | HEK293 | 1 h, pH 7.4, cell membranes | 5.82 |
